Results taken from the M2OR odorant receptor database.
Substitutions are numbered along the chain they refer to.

What was measured:
Conditions in all cases: stereoisomer not certain
[1] = target: T1, OR5K1 (Homo sapiens) (UniProt Q8NHB7)
T1 sequence (whole entry): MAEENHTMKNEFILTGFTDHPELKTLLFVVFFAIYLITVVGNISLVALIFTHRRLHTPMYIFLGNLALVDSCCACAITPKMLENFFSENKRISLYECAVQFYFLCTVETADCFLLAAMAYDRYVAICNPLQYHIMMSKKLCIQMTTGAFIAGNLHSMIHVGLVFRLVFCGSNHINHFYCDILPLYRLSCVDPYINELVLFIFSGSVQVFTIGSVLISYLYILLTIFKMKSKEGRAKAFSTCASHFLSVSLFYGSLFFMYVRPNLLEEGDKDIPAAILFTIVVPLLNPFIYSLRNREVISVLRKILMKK
Outline: (§1)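 Assay methods differ from source to source, frequently being transient luciferase assays in mammalian cell lines. For each receptor–molecule pair, the label responsive (active) applies when the original authors judged the measured signal statistically different from baseline, and non-responsive (inactive) applies otherwise.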

[2] = system: T2, OR5H2
T2 sequence (whole entry): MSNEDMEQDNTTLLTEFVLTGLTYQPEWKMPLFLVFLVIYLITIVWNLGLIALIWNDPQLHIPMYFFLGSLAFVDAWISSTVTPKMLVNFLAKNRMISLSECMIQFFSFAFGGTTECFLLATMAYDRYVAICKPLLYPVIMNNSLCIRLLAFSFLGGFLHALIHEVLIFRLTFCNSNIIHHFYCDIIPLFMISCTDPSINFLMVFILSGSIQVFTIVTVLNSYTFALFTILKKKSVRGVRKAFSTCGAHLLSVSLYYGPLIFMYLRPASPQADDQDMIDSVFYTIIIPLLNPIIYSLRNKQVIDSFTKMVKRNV
Outline: as §1

[3] = target: T3, OR5H6 (Homo sapiens) (UniProt Q8NGV6)
T3 sequence (whole entry): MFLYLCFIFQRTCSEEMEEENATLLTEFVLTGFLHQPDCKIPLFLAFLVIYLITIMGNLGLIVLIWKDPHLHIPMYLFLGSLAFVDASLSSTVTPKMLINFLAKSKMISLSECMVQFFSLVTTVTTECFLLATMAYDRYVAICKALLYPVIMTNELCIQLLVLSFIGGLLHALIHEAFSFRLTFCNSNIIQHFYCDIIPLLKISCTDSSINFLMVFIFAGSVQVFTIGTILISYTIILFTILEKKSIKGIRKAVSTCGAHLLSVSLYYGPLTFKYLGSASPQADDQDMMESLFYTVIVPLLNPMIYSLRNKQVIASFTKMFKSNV
Outline: as §1

[4] = target: T4, OR5I1 (Homo sapiens) (UniProt Q13606)
T4 sequence (whole entry): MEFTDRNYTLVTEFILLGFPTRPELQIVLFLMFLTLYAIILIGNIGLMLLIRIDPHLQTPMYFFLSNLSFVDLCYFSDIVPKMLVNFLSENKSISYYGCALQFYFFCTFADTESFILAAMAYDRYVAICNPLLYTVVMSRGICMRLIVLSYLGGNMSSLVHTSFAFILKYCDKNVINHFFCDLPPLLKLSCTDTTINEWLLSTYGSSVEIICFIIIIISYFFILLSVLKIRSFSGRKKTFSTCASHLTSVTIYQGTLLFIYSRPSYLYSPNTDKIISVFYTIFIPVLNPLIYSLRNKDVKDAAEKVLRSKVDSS
Outline: as §1

[5] = target: T5, OR5J2 (Homo sapiens) (UniProt Q8NH18)
T5 sequence (whole entry): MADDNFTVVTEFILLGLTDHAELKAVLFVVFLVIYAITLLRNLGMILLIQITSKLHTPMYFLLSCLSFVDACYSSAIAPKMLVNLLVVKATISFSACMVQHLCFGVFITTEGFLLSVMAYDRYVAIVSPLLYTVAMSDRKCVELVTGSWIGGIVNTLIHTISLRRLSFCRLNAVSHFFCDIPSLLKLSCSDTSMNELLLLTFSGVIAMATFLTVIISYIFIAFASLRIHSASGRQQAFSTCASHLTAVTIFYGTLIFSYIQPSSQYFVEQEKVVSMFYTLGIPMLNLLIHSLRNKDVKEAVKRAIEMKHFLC
Outline: as §1

[6] = target: T6, OR5K2 (Homo sapiens) (UniProt Q8NHB8)
T6 sequence (whole entry): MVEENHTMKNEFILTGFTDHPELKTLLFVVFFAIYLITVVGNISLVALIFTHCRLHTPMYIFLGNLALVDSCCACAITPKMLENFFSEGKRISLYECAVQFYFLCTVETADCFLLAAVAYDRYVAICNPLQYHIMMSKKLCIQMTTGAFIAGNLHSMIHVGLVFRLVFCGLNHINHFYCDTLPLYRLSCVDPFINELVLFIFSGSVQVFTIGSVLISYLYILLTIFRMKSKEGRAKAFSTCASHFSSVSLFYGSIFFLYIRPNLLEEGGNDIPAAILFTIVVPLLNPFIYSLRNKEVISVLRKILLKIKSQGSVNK
Outline: as §1

[7] = system: T7, OR5K2 L197M
T7 sequence (whole entry): T6 sequence (whole entry) with L197M
Outline: as §1

[8] = target: OR5H8 (Homo sapiens) (UniProt P0DN80)
Outline: as §1

[9] = system: T8, OR5H1
T8 sequence (whole entry): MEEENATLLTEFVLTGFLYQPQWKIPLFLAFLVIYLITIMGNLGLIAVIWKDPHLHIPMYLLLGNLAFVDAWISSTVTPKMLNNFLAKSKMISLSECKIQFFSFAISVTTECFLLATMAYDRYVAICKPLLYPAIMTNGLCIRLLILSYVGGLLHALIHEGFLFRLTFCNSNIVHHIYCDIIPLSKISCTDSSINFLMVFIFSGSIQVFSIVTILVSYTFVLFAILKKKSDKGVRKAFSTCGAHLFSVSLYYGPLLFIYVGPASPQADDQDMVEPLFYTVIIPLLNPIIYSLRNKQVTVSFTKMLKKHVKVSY
Outline: as §1

[10] = system: OR5K1 F62L
Outline: as §1

Measured: odorant receptor agonist call

OR5H8 (Homo sapiens), sequence (P0DN80 whole entry): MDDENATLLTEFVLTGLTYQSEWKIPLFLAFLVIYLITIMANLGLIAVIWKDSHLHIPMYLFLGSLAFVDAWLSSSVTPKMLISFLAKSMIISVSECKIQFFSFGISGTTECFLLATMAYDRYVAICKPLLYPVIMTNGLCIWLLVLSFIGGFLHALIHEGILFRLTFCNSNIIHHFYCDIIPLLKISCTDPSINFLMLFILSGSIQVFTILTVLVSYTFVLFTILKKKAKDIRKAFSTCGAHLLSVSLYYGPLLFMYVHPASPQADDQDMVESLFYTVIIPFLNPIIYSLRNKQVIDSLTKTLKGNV
OR5K1 F62L, sequence (as listed by the source, stated change not applied): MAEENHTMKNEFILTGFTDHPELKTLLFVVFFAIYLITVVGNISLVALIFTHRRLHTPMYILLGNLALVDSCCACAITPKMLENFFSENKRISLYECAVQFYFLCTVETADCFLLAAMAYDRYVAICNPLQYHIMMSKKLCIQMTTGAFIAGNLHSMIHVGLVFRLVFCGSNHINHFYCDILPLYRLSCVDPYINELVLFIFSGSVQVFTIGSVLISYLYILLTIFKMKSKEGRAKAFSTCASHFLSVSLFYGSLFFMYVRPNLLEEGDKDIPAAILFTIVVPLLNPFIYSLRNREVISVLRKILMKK

COC(=O)C(C)C
inactive: [1]

CCCCCCC=CCCC=O
not listed: [8] | [9] | [10]
inactive: all other assays above

CCc1cccc(O)c1
inactive: [1]

Cc1cccc(O)c1
inactive: [1]

Cc1cccc(C)c1O
inactive: [1]

CCOC(=O)c1ccccc1
inactive: [1]

C=C(C)c1ccc(C)cc1
inactive: [1]

CCCCC1OC(=O)CC1C (configuration not stated)
inactive: [1]

CC(=O)OCCc1ccccc1
inactive: [1]

CCCCC(=O)OCC
inactive: [1]

CC1CCCCCCCCCCCCC(=O)C1 (configuration not stated)
inactive: [2] | [3] | [8] | [4] | [5] | [6]

CC1=C(O)C(=O)C(C)O1 (configuration not stated)
not listed: [8] | [10]
inactive: all other assays above

C=Cc1ccc(O)c(OC)c1
inactive: [1]

CC1=CCC(C(C)C)C=C1 (configuration not stated)
inactive: [1]

CC(=O)c1c(C)c([N+](=O)[O-])c(C(C)(C)C)c([N+](=O)[O-])c1C
inactive: [2] | [3] | [8] | [4] | [5] | [6]

CSCSC
inactive: [1]

CC(CO)CS (configuration not stated)
inactive: [2] | [3] | [5] | [1] | [6]

C=CC(=C)CCC=C(C)C
inactive: [1]

CCCC(S)CCOC(C)=O (configuration not stated)
not listed: [8] | [10]
inactive: all other assays above

CC=CC(=O)C1=C(C)CCCC1(C)C
inactive: [1]

CCC1OC(C)=C(O)C1=O (configuration not stated)
not listed: [8] | [10]
inactive: all other assays above

C=Cc1ccc(O)cc1
inactive: [1]

CCCC(=O)C(C)CC (configuration not stated)
inactive: [1]

CC1=C(O)C(=O)OC1C (configuration not stated)
not listed: [8] | [10]
inactive: all other assays above

Cc1cnc(C)c(C)n1
active: [1] | [10]
not listed: [8]
inactive: all other assays above

C=CCSC
inactive: [1]

CCCCCC(=O)C(C)C(C)=O (configuration not stated)
inactive: [2] | [3] | [5] | [1] | [6]
